Experimental data from ChEMBL document CHEMBL2429828, “Discovery of thiazolyl-phthalazinone acetamides as potent glucose uptake activators via high-throughput screening” (Bioorg Med Chem Lett, 2013).
Calls of active or inactive are those of the source. The rule behind the calls is not given here.

Columns and labels:
L6 [1] = test: Induction of glucose uptake in rat L6 cells pulsed with C14-deoxy glucose at 10 uM after 24 hrs in presence of insulin relative to control; assay type: functional
Procedure, shortened: (§1)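 L6 rat skeletal muscle cells grown in MEM alpha with 10% serum, differentiated at confluence in 2% serum, then serum-starved. Treated overnight; after 24 h, pulsed 10 min with 14C-deoxyglucose in presence of insulin. Uptake read by scintillation after lysis with Microscint PS.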

L6 [2] = test: Induction of glucose uptake in rat L6 cells pulsed with C14-deoxy glucose after 24 hrs in presence of insulin; assay type: functional, cell-based; settings: L6, 24 h; procedure, shortened: as §1
[3] = target: T1, Peroxisome proliferator-activated receptor gamma (Homo sapiens) (UniProt P37231); test: Transactivation of GAL4 DNA binding domain-fused human PPAR-gamma ligand binding domain transfected in African green monkey CV1 cells after 24 hrs by luciferase reporter gene assay; assay type: cell-based; settings: CV-1
T1 sequence (whole entry): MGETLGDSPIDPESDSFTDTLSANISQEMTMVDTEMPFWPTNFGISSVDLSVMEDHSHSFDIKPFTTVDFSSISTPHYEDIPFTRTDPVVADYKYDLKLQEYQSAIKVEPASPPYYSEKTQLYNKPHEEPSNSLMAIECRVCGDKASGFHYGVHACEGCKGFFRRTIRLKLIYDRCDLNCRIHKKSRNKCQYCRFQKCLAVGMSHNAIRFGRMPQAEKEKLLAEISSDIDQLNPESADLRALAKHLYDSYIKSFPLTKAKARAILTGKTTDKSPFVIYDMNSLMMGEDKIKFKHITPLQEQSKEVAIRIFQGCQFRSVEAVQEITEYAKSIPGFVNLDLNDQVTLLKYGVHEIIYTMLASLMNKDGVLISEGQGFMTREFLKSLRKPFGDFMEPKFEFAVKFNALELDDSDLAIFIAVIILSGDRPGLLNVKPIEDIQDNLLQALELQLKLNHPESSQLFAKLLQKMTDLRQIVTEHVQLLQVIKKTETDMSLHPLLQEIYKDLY
Procedure, shortened: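 CV-1 cells seeded at 25,000 cells/well, incubated overnight, then transiently co-transfected (Lipofectamine 2000) with Gal4-element luciferase reporter and GAL4 DBD–PPAR-γ LBD plasmid. Compounds added 6 h post-transfection for 24 h, then luminescence read. Values expressed as % of 1 µM rosiglitazone response (set as 100%). Triplicates, repeated twice.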

SMILES: Cn1nc(CC(=O)NC23CC4CC(CC(O)(C4)C2)C3)c2ccccc2c1=O
- fold change (FC) (L6 [1]): 0.7

SMILES: Cn1nc(CC(=O)Nc2nc(-c3ccc(Cl)cc3)cs2)c2ccccc2c1=O
- fold change (FC) (L6 [1]): 3.4

SMILES: O=C(O)Cc1nn(CC(=O)c2ccccc2)c(=O)c2ccccc12
- fold change (FC) (L6 [1]): 0.9

SMILES: Cn1nc(CC(=O)Nc2cc(-c3ccc(F)cc3)on2)c2ccccc2c1=O
- fold change (FC) (L6 [1]): 1.3

SMILES: Cn1nc(CC(=O)Nc2nccc(=O)[nH]2)c2ccccc2c1=O
- fold change (FC) (L6 [1]): 1.2

SMILES: Cc1sc(NC(=O)Cc2nn(C)c(=O)c3ccccc23)nc1-c1ccccc1
- fold change (FC) (L6 [1]): 3.4
- EC50 (L6 [2]): 10 nM

SMILES: CN(C(=O)Cc1nn(C)c(=O)c2ccccc12)c1nc(-c2ccccc2)cs1
- fold change (FC) (L6 [1]): 1.8
- EC50 (L6 [2]): 5960 nM

SMILES: Nc1nc(-c2ccccc2)cs1
- Activity (L6 [1]): inactive

SMILES: CN(CCOc1ccc(CC2SC(=O)NC2=O)cc1)c1ccccn1 (centres undefined) [ROSIGLITAZONE]
- fold change (FC) (L6 [1]): 1.8
- EC50 (L6 [2]): 4490 nM

SMILES: Cn1nc(CC(=O)Nc2nc(-c3ccccc3O)cs2)c2ccccc2c1=O
- fold change (FC) (L6 [1]): 1.3

SMILES: O=C(O)Cc1nnc(O)c2ccccc12
- Activity (L6 [1]): inactive

SMILES: Cn1nc(CC(=O)Nc2nc(-c3ccccc3)cs2)c2ccccc2c1=O
- fold change (FC) (L6 [1]): 1.8
- Activity [3]: 0.3%
- EC50 (L6 [2]): 70 nM

SMILES: Cn1nc(CC(=O)Nc2nc(-c3ccccc3)c(C(=O)O)s2)c2ccccc2c1=O
- fold change (FC) (L6 [1]): 1.3

SMILES: CCOC(=O)c1sc(NC(=O)Cc2nn(C)c(=O)c3ccccc23)nc1-c1ccccc1
- fold change (FC) (L6 [1]): 1.3

SMILES: CN(C(=O)CCCCC(=O)O)c1nc(-c2ccccc2)cs1
- fold change (FC) (L6 [1]): 0.9

SMILES: Cn1nc(CC(=O)Nc2nc(-c3ccc(Br)cc3)cs2)c2ccccc2c1=O
- fold change (FC) (L6 [1]): 3.6
- EC50 (L6 [2]): 100 nM

SMILES: CCOC(=O)c1sc(NC(=O)Cc2nn(C)c(=O)c3ccccc23)nc1C
- fold change (FC) (L6 [1]): 0.9
- EC50 (L6 [2]): 40 nM

SMILES: Cc1sc(NC(=O)Cc2nn(C)c(=O)c3ccccc23)nc1-c1ccc(Br)cc1
- fold change (FC) (L6 [1]): 3.4
- EC50 (L6 [2]): 3 nM

SMILES: O=C(Cc1nn(CCO)c(=O)c2ccccc12)Nc1nc(-c2ccccc2)cs1
- fold change (FC) (L6 [1]): 0.8

SMILES: Cn1nc(CC(=O)Nc2ccc(Cl)c(C(F)(F)F)c2)c2ccccc2c1=O
- fold change (FC) (L6 [1]): 2
- EC50 (L6 [2]): 2560 nM

SMILES: Cn1nc(CC(=O)Nc2ncc(-c3ccccc3)c(=O)[nH]2)c2ccccc2c1=O
- fold change (FC) (L6 [1]): 1.9
- EC50 (L6 [2]): 7470 nM

SMILES: CCOC(=O)CN(C(=O)Cc1nn(C)c(=O)c2ccccc12)c1nc(-c2ccccc2)cs1
- fold change (FC) (L6 [1]): 1.9
- EC50 (L6 [2]): 280 nM

SMILES: Cn1nc(CC(=O)Nc2nccs2)c2ccccc2c1=O
- fold change (FC) (L6 [1]): 1.7
- EC50 (L6 [2]): 120 nM

SMILES: Cn1nc(CC(=O)Nc2nc(-c3ccc(F)cc3)cs2)c2ccccc2c1=O
- fold change (FC) (L6 [1]): 2.7

SMILES: CCOC(=O)Cc1nn(CC(=O)c2ccccc2)c(=O)c2ccccc12
- fold change (FC) (L6 [1]): 1.1

SMILES: Cn1nc(CC(=O)Nc2ncc(-c3ccccc3)s2)c2ccccc2c1=O
- fold change (FC) (L6 [1]): 1.6

SMILES: CCc1oc(NC(=O)Cc2nn(C)c(=O)c3ccccc23)nc1-c1ccccc1
- fold change (FC) (L6 [1]): 1

SMILES: CCOC(=O)Cc1nnc(O)c2ccccc12
- Activity (L6 [1]): inactive

SMILES: Cn1nc(CC(=O)Nc2nccc3ccccc23)c2ccccc2c1=O
- fold change (FC) (L6 [1]): 4.9
- EC50 (L6 [2]): 170 nM

SMILES: O=C(Cc1n[nH]c(=O)c2ccccc12)NNC(=O)c1nc(-c2ccccc2)cs1
- fold change (FC) (L6 [1]): 0.9

SMILES: NNC(=O)Cc1n[nH]c(=O)c2ccccc12
- Activity (L6 [1]): inactive

SMILES: Cn1nc(CC(=O)Nc2nc(-c3ccc(C(F)(F)F)cc3)cs2)c2ccccc2c1=O
- fold change (FC) (L6 [1]): 3.2

SMILES: Cn1nc(CC(=O)NCc2n[nH]c(=O)c3ccccc23)c2ccccc2c1=O
- fold change (FC) (L6 [1]): 0.8

SMILES: COc1ccc(-c2nc(NC(=O)Cc3nn(C)c(=O)c4ccccc34)sc2C)cc1
- fold change (FC) (L6 [1]): 2.9
- Activity [3]: 1%
- EC50 (L6 [2]): 9 nM

SMILES: COc1ccc2c(oc3ccccc32)c1NC(=O)Cc1nn(C)c(=O)c2ccccc12
- fold change (FC) (L6 [1]): 1.3

SMILES: O=C(Cc1n[nH]c(=O)c2ccccc12)Nc1nc(-c2ccccc2)cs1
- fold change (FC) (L6 [1]): 1.8
- EC50 (L6 [2]): 40 nM

SMILES: O=C(O)CCCCC(=O)Nc1nc(-c2ccccc2)cs1
- Activity (L6 [1]): inactive

SMILES: COC(=O)CCCCC(=O)N(C)c1nc(-c2ccccc2)cs1
- fold change (FC) (L6 [1]): 1.2
